Read-outs that look alike come from different tables or passages of the source. Values belong to the compound of their own block, whether it stands above or below them.
How the values were obtained:
PCSK9 mRNA [1] = settings: read-out: IC50 of decreasing PCSK9 mRNA level; cited from earlier work
HepG2 cells = assay: DiI-LDL uptake assay; format: cell-based, human; settings: 5 μmol/L, 24 h, then 20 μg/mL DiI-LDL 4 h, fold of vehicle
Method in brief: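 Washes: PBS/0.4% albumin ×2, PBS ×3. Isopropanol extraction 20 min RT; fluorescence ex 520/em 570 nm; residual cells lysed in 0.5 mol/L NaOH for protein determination.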

[2] = cited from earlier work
[3] = 32 hypercholesterolemic patients, 3 months of treatment; cited from earlier work
dopamine D2 = dopamine D2 (Homo sapiens, UniProt P14416); assay: Calcium mobilization assay, dopamine D2 antagonist activity; format: cell-based; settings: HEK293 D2/Gα16 cells
Method in brief: (§1)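 HEK293 cells stably co-expressing the receptor and Gα16 were seeded in 96-well plates and grown 24 h. Cells were loaded with 2 μmol/L Fluo-4 AM in HBSS (pH 7.4, BSA 5 g/L, sulfinpyrazone 250 μmol/L) at 37 °C for 45 min. Test compound was added for 10 min at RT, then the respective agonist. Calcium signal was read at ex 485/em 525 nm. IC50 came from nonlinear-regression dose–response curves.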

[4] = biological target: serotonin 5-HT1B receptor (Homo sapiens, UniProt P28222); assay: Whole-cell binding assay, 5-HT1B
Method in brief: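 CHO-K1 cells stably expressing 5-HT1B were seeded at 3 × 10⁴ cells/well and assayed 24 h later. Cells were incubated overnight at 4 °C with 1 nmol/L ³H-GR125743 or ³H-mesulergine plus unlabeled test compound (1.28 nmol/L–100 μmol/L). They were then washed with ice-cold PBS and lysed (PBS, 20 mmol/L Tris-HCl, 1% Triton X-100, pH 7.4). Bound radioactivity was scintillation-counted, and IC50 came from nonlinear regression.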

dopamine D1 = dopamine D1 (Homo sapiens, UniProt P21728); assay: Calcium mobilization assay, dopamine D1 antagonist activity; format: cell-based; settings: HEK293 D1/Gα16 cells
Method in brief: as §1

[5] = biological target: beta-1 adrenergic receptor (Homo sapiens, UniProt P08588); assay: Calcium mobilization assay, β1 adrenergic receptor antagonist activity; format: cell-based; settings: HEK293 β1-AR/Gα16 cells
Method in brief: as §1

[6] = Pharmacokinetic profiles in male hamsters; format: in vivo; settings: hamster, serum
Method in brief: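 Male hamsters, n = 3 per group, received test compound either at 20 mg/kg by oral gavage in 0.5% CMC-Na or at 10 mg/kg i.v. in 5% DMSO/10% cremophor EL/85% saline. Blood was drawn at 0, 0.5, 1, 2, 4, 6, 8, 10, 12 and 24 h, and serum was separated at 4000×g for 10 min. Serum levels were measured by LC/MS/MS. Parameters are averages of three runs.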

[7] = In vivo cholesterol-lowering assay in HFD-induced hyperlipidemic hamsters; parameters: species or system Syrian hamster; settings: 21 days, vs HFD control
Method in brief: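 Male Syrian hamsters (100–120 g) were acclimatized 7 days, then fed a high-fat diet (0.5% cholesterol) for 1 week. They were randomized to groups of n = 7. Test compound (30 mg/kg) or fenofibrate positive control (100 mg/kg) was given by daily oral gavage for 21 days; controls received 0.5% CMC-Na vehicle. After a 15 h fast, serum was taken under anesthesia and TC and LDL-C were measured by kit. Mean ± SEM.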

LDLR = assay: Western blot analysis of LDLR expression in HepG2 cells; format: cell-based, human; settings: 5 μmol/L, 24 h
hERG channel = hERG channel (Homo sapiens, UniProt Q12809); assay: hERG testing; format: cell-based
Method in brief: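 FluxOR thallium-flux assay in CHO-hERG-ZG cells kept under G418 and hygromycin B (100 μg/mL each). Cells were plated and held 30 min at RT in the dark, then 16–18 h at 37 °C. Dye loading ran 90 min at RT in the dark, then the medium was swapped for assay buffer and compound added for 20 min at RT in the dark. Fluorescence was recorded every 2 s to 10 s; stimulus buffer was added at 10 s, then recording continued every 1 s to 180 s.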

PCSK9 mRNA [8] = assay: Real-time PCR of PCSK9 mRNA in HepG2 cells; format: cell-based; settings: Homo sapiens, HepG2, 24 h, read-out: IC50 of PCSK9 mRNA expression
PCSK9 = PCSK9 ELISA in HepG2 cells; format: cell-based, human; settings: read-out: IC50 of PCSK9 protein expression, 24 h

Sequence of dopamine D1 (P21728 whole entry): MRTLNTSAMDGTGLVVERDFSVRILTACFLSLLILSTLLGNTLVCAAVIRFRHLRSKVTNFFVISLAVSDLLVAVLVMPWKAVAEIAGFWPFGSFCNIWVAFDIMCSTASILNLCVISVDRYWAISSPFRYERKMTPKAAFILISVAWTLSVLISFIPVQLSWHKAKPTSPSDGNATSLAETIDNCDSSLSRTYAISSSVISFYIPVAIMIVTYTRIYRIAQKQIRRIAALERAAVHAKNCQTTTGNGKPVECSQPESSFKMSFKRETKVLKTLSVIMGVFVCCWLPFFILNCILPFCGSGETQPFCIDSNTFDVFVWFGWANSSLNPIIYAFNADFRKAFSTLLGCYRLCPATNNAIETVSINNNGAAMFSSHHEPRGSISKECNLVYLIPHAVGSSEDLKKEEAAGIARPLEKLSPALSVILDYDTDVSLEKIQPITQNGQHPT
Sequence of dopamine D2 (P14416 whole entry): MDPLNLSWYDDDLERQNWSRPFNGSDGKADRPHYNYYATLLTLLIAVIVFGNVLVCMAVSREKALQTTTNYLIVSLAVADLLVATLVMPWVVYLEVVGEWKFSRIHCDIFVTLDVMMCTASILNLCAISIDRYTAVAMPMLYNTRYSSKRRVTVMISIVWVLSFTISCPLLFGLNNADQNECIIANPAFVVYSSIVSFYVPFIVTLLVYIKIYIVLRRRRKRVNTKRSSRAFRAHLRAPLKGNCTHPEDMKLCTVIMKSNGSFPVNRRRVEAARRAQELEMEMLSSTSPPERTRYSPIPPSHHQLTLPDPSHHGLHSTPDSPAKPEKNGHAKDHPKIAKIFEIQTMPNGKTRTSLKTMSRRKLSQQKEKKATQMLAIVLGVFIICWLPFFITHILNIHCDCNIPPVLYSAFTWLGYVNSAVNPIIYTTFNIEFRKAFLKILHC
Sequence of serotonin 5-HT1B receptor (P28222 whole entry): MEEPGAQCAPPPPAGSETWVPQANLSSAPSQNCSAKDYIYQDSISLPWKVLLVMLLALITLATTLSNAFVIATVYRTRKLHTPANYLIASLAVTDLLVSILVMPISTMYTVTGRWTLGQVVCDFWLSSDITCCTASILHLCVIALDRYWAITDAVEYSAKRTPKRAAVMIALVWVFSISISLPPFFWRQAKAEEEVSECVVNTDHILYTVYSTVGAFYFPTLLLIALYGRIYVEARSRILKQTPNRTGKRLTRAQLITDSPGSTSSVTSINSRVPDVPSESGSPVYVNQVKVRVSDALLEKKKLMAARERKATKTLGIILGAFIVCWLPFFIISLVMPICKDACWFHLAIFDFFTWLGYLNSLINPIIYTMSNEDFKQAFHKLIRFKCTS
Sequence of beta-1 adrenergic receptor (P08588 whole entry, species assumed): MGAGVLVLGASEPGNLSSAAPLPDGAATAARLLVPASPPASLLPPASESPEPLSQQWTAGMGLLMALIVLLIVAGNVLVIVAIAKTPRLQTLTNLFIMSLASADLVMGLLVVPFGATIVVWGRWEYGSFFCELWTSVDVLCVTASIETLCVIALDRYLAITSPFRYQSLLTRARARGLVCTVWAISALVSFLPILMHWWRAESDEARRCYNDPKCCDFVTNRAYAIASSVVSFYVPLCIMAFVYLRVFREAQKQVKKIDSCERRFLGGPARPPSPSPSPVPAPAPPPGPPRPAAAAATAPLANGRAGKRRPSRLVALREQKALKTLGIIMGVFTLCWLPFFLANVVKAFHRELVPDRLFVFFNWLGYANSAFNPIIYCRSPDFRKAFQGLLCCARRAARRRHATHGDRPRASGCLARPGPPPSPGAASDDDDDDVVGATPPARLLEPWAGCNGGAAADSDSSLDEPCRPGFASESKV
Sequence of hERG channel (Q12809 whole entry): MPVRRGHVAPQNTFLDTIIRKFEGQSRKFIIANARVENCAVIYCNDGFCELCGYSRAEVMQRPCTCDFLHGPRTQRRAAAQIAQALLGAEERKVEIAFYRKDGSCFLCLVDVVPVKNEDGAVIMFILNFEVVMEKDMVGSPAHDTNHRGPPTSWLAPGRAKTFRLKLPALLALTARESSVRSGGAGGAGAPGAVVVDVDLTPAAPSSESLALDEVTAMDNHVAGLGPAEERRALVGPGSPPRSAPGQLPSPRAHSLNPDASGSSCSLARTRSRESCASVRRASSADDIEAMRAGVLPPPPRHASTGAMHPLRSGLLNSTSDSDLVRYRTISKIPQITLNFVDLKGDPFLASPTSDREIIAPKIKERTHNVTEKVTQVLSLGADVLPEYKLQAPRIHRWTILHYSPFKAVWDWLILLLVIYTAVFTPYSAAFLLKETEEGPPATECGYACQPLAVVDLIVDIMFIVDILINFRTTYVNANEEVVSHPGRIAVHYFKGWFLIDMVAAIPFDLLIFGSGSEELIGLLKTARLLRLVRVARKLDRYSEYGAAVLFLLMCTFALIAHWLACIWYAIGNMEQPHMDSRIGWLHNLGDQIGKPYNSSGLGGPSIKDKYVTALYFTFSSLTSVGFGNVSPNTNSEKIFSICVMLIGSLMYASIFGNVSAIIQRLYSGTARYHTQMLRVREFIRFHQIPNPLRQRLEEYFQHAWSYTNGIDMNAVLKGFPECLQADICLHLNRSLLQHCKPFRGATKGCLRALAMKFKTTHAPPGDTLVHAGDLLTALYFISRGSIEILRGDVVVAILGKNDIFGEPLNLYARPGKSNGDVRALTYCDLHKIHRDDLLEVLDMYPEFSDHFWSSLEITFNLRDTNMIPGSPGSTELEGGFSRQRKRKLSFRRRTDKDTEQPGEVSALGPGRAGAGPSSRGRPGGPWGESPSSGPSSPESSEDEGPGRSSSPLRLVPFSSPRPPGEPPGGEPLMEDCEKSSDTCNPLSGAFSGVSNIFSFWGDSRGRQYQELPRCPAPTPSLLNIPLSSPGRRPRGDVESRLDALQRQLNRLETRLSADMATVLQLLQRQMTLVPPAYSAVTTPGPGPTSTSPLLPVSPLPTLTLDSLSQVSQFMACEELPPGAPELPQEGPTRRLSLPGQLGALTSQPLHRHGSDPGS

Compound: COc1ccc2cc3[n+](cc2c1OC)CCc1cc2c(cc1-3)OCO2 [Berberine]
IC50 (PCSK9 mRNA [1]): 8.04 µM
DiI-LDL uptake rate (compared to vehicle, mean±SEM) (HepG2 cells): 1.38±0.03
bioavailability (F) [2]: < 1%
oral bioavailability [2]: ~0%
reduction of LDL-C [3]: 25%
reduction of serum total cholesterol (TC) [3]: 29%

Compound: COc1ccc2c(c1)c1c(n2CO)CN2CCc3cc(OC)c(OCc4ccc(F)cc4)cc3C2C1 (centres unmarked) [Compound 18, (2-((4-Fluorobenzyl)oxy)-3,12-dimethoxy-5,6,14,14a-tetrahydroindolo[3′,2′:4,5]pyrido[2,1-a]isoquinolin-9(8H)-yl)methanol]
IC50 (dopamine D2): > 100 µM
IC50 [4]: > 100 µM
IC50 (dopamine D1): 1.71 ± 0.1 µM
IC50 [5]: ~100 µM

Compound: COc1ccc2c(c1)c1c(n2CO)CN2CCc3cc(OCc4ccccc4)c(OC)cc3C2C1 (centres unmarked) [Compound 22, (3-(Benzyloxy)-2,12-dimethoxy-5,6,14,14a-tetrahydroindolo[3′,2′:4,5]pyrido[2,1-a]isoquinolin-9(8H)-yl)methanol]
AUC(0-inf) ([6]; iv, 10 mg/kg): 2090 ng·h/mL
MRT ([6]; iv, 10 mg/kg): 4.13 h
clearance ([6]; iv, 10 mg/kg): 84.1 mL/min/kg
half-life ([6]; iv, 10 mg/kg): 3.61 h
bioavailability ([6]; oral, 20 mg/kg): 21.9%
AUC(0-inf) ([6]; po, 20 mg/kg): 1000 ng·h/mL
Cmax ([6]; po, 20 mg/kg): 169 ng/mL
MRT ([6]; po, 20 mg/kg): 10.3 h
half-life ([6]; po, 20 mg/kg): 6.35 h
IC50 (dopamine D2): ≥ 100 µM
reduction in serum LDL-C ([7]; 30 mg/kg oral gavage daily): 41.4%
reduction in serum TC ([7]; 30 mg/kg oral gavage daily): 36.7%
IC50 [4]: 13.4 ± 0.51 µM
IC50 (dopamine D1): ~100 µM
LDLR expression compared to DMSO (LDLR): 2.06 fold
IC50 (hERG channel): 7.99 µM
IC50 (PCSK9 mRNA [8]): 1.1 µM
IC50 (PCSK9): 1.34 µM
IC50 [5]: ≥ 100 µM

Compound: CC(C)OC(=O)C(C)(C)Oc1ccc(C(=O)c2ccc(Cl)cc2)cc1 [fenofibrate, reference compound]
decrease of serum LDL-C ([7]; p.o. 100 mg/kg daily): 79.4%
decrease of serum TC ([7]; p.o. 100 mg/kg daily): 71.3%

The next lines start with results.

IC50 (dopamine D2): 17.9 ± 0.86 µM
IC50 [4]: 47.2 ± 1.22 µM
IC50 (dopamine D1): 5.56 ± 0.08 µM
IC50 [5]: > 100 µM
Compound: COc1cc2c(cc1OCc1ccccc1F)C1Cc3c(n(CO)c4ccccc34)CN1CC2 (centres unmarked) [Compound 8, (2-((2-Fluorobenzyl)oxy)-3-methoxy-5,6,14,14a-tetrahydroindolo[3′,2′:4,5]pyrido[2,1-a]isoquinolin-9(8H)-yl)methanol]
DiI-LDL uptake rate (compared to vehicle, mean±SEM) (HepG2 cells): 1.04±0.04

IC50 (dopamine D2): ~50 µM
IC50 [4]: > 100 µM
IC50 (dopamine D1): 2.35 ± 0.07 µM
IC50 [5]: ~100 µM
Compound: COc1ccc2c(c1)c1c(n2CO)CN2CCc3cc(OC)c(OCC(F)(F)F)cc3C2C1 (centres unmarked) [Compound 21, (3,12-Dimethoxy-2-(2,2,2-trifluoroethoxy)-5,6,14,14a-tetrahydroindolo[3′,2′:4,5]pyrido[2,1-a]isoquinolin-9(8H)-yl)methanol]
DiI-LDL uptake rate (compared to vehicle, mean±SEM) (HepG2 cells): 1.45±0.04^∗∗

From paper PMC6900552 (Acta Pharmaceutica Sinica. B, 2019)
